Legend:
[1] = molecular target: T1, Sterol O-acyltransferase 1 (Rattus norvegicus) (UniProt O70536); assay: In vitro acyl coenzyme A:cholesterol acyltransferase (ACAT) activity in rat liver microsome at a concentration of 10 micro g/mL; type: microsomes
T1 sequence (whole entry): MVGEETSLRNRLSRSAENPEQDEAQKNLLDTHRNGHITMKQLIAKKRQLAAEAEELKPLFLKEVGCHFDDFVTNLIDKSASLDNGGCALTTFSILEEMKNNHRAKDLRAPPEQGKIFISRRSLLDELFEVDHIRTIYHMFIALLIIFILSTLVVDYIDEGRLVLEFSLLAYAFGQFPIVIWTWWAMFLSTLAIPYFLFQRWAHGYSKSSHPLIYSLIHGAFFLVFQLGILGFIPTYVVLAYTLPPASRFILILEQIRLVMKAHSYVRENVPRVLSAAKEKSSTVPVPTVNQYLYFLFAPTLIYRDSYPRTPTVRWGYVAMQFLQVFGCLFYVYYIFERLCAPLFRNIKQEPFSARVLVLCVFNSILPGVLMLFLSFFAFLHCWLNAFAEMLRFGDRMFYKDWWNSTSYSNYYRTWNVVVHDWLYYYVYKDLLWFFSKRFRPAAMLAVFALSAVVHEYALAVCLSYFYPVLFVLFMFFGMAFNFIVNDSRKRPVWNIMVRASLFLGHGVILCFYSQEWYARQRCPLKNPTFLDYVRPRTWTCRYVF
How it was run: (§1)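 Enzyme source was hepatic microsomes from cholesterol-fed rats, 60 μg microsomal protein per reaction, with 90 μM radiolabeled oleoyl-CoA. Cholesterol ester formed was separated by TLC and quantified by scintillation counting. Compounds were tested at a single fixed concentration of 1 or 10 μg/mL, and results were given as percent inhibition of enzyme activity.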

[2] = molecular target: T2, Sterol O-acyltransferase 1 (Rattus norvegicus, UniProt O70536); assay: Inhibition of acyl coenzyme A:cholesterol acyltransferase (ACAT) activity in rat liver microsome; type: microsomes
T2 sequence (O70536 whole entry): T1 sequence (whole entry)
How it was run: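 The assay used rat hepatic microsomes from cholesterol-fed animals (60 μg protein) and 90 μM radiolabeled oleoyl-CoA. Cholesterol ester product was resolved by TLC and counted by scintillation. IC50 was the concentration inhibiting 50% of enzyme activity.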

[3] = molecular target: T1, Sterol O-acyltransferase 1 (Rattus norvegicus); assay: Tested in vitro for acyl coenzyme A:cholesterol acyltransferase (ACAT) activity in rat liver microsome at a concentration of 1 micro g/mL; type: microsomes; how it was run: as §1
Rattus norvegicus = assay: Tested in vivo for anti-hypercholesterolaemic activity in male Sprague-Dawley rat.; type: functional
How it was run: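 Compound was given at 0.03% w/w in the diet (about 30 mg/kg/day). Basal-diet rats (n = 4) gave a baseline that was subtracted. Plasma cholesterol was measured enzymatically, and the result was expressed as percent change versus undosed controls.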

Compound | inhibition [1] [%] | IC50 [2] [nM] | inhibition [3] [%] | Change (Rattus norvegicus) [%]
CCSc1nc(-c2ccccc2)c(-c2ccccc2)[nH]1 | 99 | 770 | – | –
CCOC(=O)CC(C)(O)CC(O)CSc1nc(-c2ccccc2)c(-c2ccccc2)[nH]1 (stereo not drawn) | – | 280 | 91 | –
CC(C)(C)c1ccc(-c2nc(SC[C@H]3C[C@@](C)(O)CC(=O)O3)[nH]c2-c2ccc(C(C)(C)C)cc2)cc1.CC(C)(C)c1ccc(-c2nc(SC[C@H]3C[C@](C)(O)CC(=O)O3)[nH]c2-c2ccc(C(C)(C)C)cc2)cc1 | – | – | 32 | –
C[C@@]1(O)CC(=O)OC(CSc2nc(-c3ccccc3)c[nH]2)C1 (stereo partly drawn) | 0 | – | – | –
COC(CSc1nc(-c2ccccc2)c(-c2ccccc2)[nH]1)OC | 99 | 580 | – | –
CC(C)c1ccc(-c2nc(SC[C@H]3C[C@@](C)(O)CC(=O)O3)[nH]c2-c2ccc(C(C)C)cc2)cc1.CC(C)c1ccc(-c2nc(SC[C@H]3C[C@](C)(O)CC(=O)O3)[nH]c2-c2ccc(C(C)C)cc2)cc1 | – | 230 | 90 | –
CCOC(CSc1nc(-c2ccccn2)c(-c2ccccn2)[nH]1)OCC | 15 | – | – | –
COc1ccc(-c2nc(S)[nH]c2-c2ccc(OC)cc2)cc1 | 42 | – | – | –
Clc1ccccc1-c1[nH]c(SCC2CCCCO2)nc1-c1ccccc1 (stereo not drawn) | – | – | 76 | –
C[C@@]1(O)CC(=O)O[C@@H](CSc2nc(-c3ccccc3)c(-c3ccccc3)s2)C1.C[C@]1(O)CC(=O)O[C@@H](CSc2nc(-c3ccccc3)c(-c3ccccc3)s2)C1 | 4 | – | – | –
O=C1CCCC(CSc2nc(-c3ccccc3)c(-c3ccccc3)[nH]2)N1 (stereo not drawn) | – | 610 | 86 | –
CCOC(CSc1nc(-c2ccco2)c(-c2ccco2)[nH]1)OCC | – | – | 34 | –
CC(O)(CC(=O)OC(C)(C)C)CC(O)CSc1nc2c3ccccc3c3ccccc3c2[nH]1 (stereo not drawn) | – | – | 41 | –
O=C(O)CCC(O)CSc1nc(-c2ccccc2)c(-c2ccccc2)[nH]1 (stereo not drawn) | 76 | – | – | –
C[C@@]1(O)CC(=O)O[C@@H](CSc2nc(-c3ccccc3)c(-c3ccccc3)n2-c2ccccc2)C1.C[C@]1(O)CC(=O)O[C@@H](CSc2nc(-c3ccccc3)c(-c3ccccc3)n2-c2ccccc2)C1 | 32 | – | – | –
Cc1ccc(-c2nc(SC[C@H]3C[C@@](C)(O)CC(=O)O3)[nH]c2-c2ccc(C)cc2)cc1.Cc1ccc(-c2nc(SC[C@H]3C[C@](C)(O)CC(=O)O3)[nH]c2-c2ccc(C)cc2)cc1 | 99 | 170 | – | –
CO[C@@H]1C[C@@](C)(O)C[C@H](CSc2nc(-c3ccccc3)c(-c3ccccc3)[nH]2)O1 | – | 82 | 93 | –
C[C@@]1(O)CC(=O)O[C@@H](CSc2nc(-c3ccccc3)c(-c3ccccc3)o2)C1.C[C@]1(O)CC(=O)O[C@@H](CSc2nc(-c3ccccc3)c(-c3ccccc3)o2)C1 | 13 | – | – | –

Compound | inhibition [1] [%] | IC50 [2] [nM] | inhibition [3] [%] | Change (Rattus norvegicus) [%]
Clc1cccc(-c2[nH]c(SCC3CCCCO3)nc2-c2ccccc2)c1 (stereo not drawn) | – | 560 | 90 | –
COc1ccccc1-c1nc(S)[nH]c1-c1ccccc1OC | – | – | 0 | –
Sc1nc(-c2ccccc2Cl)c(-c2ccccc2Cl)[nH]1 | 27 | – | – | –
C[C@]1(O)CC(=O)OC(CSc2nc(-c3ccccc3)n(-c3ccccc3)n2)C1 (stereo partly drawn) | – | – | 12 | –
CO[C@H]1C[C@H](O)C[C@@H](CSc2nc(-c3ccccc3)c(-c3ccccc3)[nH]2)O1 | – | 90 | 92 | –
CC1=CC(=O)OC(CSc2nc(-c3ccccc3Cl)c(-c3ccccc3Cl)[nH]2)C1 (stereo not drawn) | 95 | 1700 | – | –
c1ccc(CSc2nc(-c3ccccc3)c(-c3ccccc3)[nH]2)cc1 | – | 290 | 90 | –
CC(O)(CC(=O)[O-])CC(O)CSc1nc(-c2ccccc2)c(-c2ccccc2)[nH]1.[Na+] (stereo not drawn) | 66 | – | – | -33
O=C1CC(O)CC(CSc2nc(-c3ccccc3)c(-c3ccccc3)[nH]2)O1 (stereo not drawn) | – | 910 | 89 | –
Cn1c(SC[C@H]2C[C@@](C)(O)CC(=O)O2)nc(-c2ccccc2)c1-c1ccccc1.Cn1c(SC[C@H]2C[C@](C)(O)CC(=O)O2)nc(-c2ccccc2)c1-c1ccccc1 | 90 | 2600 | – | –
C[C@@]1(O)CC(=O)O[C@@H](CSc2nc(-c3ccc(C(F)(F)F)cc3)c(-c3ccc(C(F)(F)F)cc3)[nH]2)C1.C[C@]1(O)CC(=O)O[C@@H](CSc2nc(-c3ccc(C(F)(F)F)cc3)c(-c3ccc(C(F)(F)F)cc3)[nH]2)C1 | 95 | 1000 | – | –
O=C1CCC(CSc2nc(-c3ccccc3)c(-c3ccccc3)[nH]2)N1 (stereo not drawn) | – | 360 | 87 | –
COc1ccccc1-c1nc(SC[C@H]2C[C@@](C)(O)CC(=O)O2)[nH]c1-c1ccccc1OC.COc1ccccc1-c1nc(SC[C@H]2C[C@](C)(O)CC(=O)O2)[nH]c1-c1ccccc1OC | – | – | 29 | –
CO[C@H]1O[C@H](CSc2nc(-c3ccccc3)c(-c3ccccc3)[nH]2)[C@@H](O)[C@H](O)[C@@H]1O | – | – | 52 | –
O=C(O)CCCCCSc1nc(-c2ccccc2Cl)c(-c2ccccc2Cl)[nH]1 | 20 | – | – | –
CO[C@H]1C[C@@](C)(O)C[C@H](CSc2nc(-c3ccccc3)c(-c3ccccc3)[nH]2)O1 | – | 280 | 89 | –
c1ccc(-c2nc(SCCC3OCCCO3)[nH]c2-c2ccccc2)cc1 | – | 730 | 80 | –

The next lines start with results.

inhibition [1] [%] | IC50 [2] [nM] | inhibition [3] [%] | Compound | Change (Rattus norvegicus) [%]
97 | 570 | – | COc1cccc(-c2nc(SCC3C[C@](C)(O)CC(=O)O3)[nH]c2-c2cccc(OC)c2)c1 (stereo partly drawn) | –
87 | 420 | – | COc1ccc(-c2nc(SCC3C[C@](C)(O)CC(=O)O3)[nH]c2-c2ccc(OC)cc2)cc1 (stereo partly drawn) | –
78 | – | – | O=C1CCC(CSc2nc(-c3ccccc3)c(-c3ccccc3)[nH]2)O1 (stereo not drawn) | –
– | – | 77 | CC1=CC(=O)OC(CSc2nc(-c3ccc(Cl)cc3)c(-c3ccc(Cl)cc3)[nH]2)C1 (stereo not drawn) | –
98 | 180 | – | C[C@@]1(O)CC(=O)OC(CSc2nc(-c3ccc(Cl)cc3)c(-c3ccc(Cl)cc3)[nH]2)C1 (stereo partly drawn) | -11
96 | 610 | – | CC1=CC(=O)OC(CSc2nc(-c3ccc(F)cc3)c(-c3ccc(F)cc3)[nH]2)C1 (stereo not drawn) | –
98 | 440 | – | CC1=CC(=O)OC(CSc2nc(-c3cccc(Cl)c3)c(-c3cccc(Cl)c3)[nH]2)C1 (stereo not drawn) | –
– | 110 | 93 | C[C@@]1(O)CC(=O)OC(CSc2nc(-c3cccc(Cl)c3)c(-c3cccc(Cl)c3)[nH]2)C1 (stereo partly drawn) | –
23 | – | – | C[C@@]1(O)CC(=O)O[C@@H](CS(=O)(=O)c2nc(-c3ccccc3)c(-c3ccccc3)[nH]2)C1 | –
– | – | 87 | Clc1ccc(-c2[nH]c(SCC3CCCCO3)nc2-c2ccccc2)cc1 (stereo not drawn) | –
97 | 250 | – | CC(O)(CC(=O)OC(C)(C)C)CC(O)CSc1nc(-c2ccc(Cl)cc2)c(-c2ccc(Cl)cc2)[nH]1 (stereo not drawn) | -53
96 | 340 | – | COc1ccc(-c2nc(SCC3C[C@@](C)(O)CC(=O)O3)[nH]c2-c2ccc(OC)cc2)cc1 (stereo partly drawn) | –
97 | 280 | – | CC1=CC(=O)OC(CSc2nc(-c3ccc(C)cc3)c(-c3ccc(C)cc3)[nH]2)C1 (stereo not drawn) | –
– | 160 | 94 | C[C@@]1(O)CC(O)O[C@@H](CSc2nc(-c3ccccc3)c(-c3ccccc3)[nH]2)C1 (stereo partly drawn) | –
99 | 140 | – | C[C@@]1(O)CC(=O)OC(CSc2nc(-c3ccccc3Cl)c(-c3ccccc3Cl)[nH]2)C1 (stereo partly drawn) | –
97 | 790 | – | C[C@@]1(O)CC(=O)OC(CSc2nc(-c3ccc(F)cc3)c(-c3ccc(F)cc3)[nH]2)C1 (stereo partly drawn) | –

Source: ChEMBL document CHEMBL1125365, “Acyl-CoA:cholesterol O-acyl transferase (ACAT) inhibitors. 1. 2-(Alkylthio)-4,5-diphenyl-1H-imidazoles as potent inhibitors of ACAT” (J Med Chem, 1992)
